Diaphorase act – compounds boosting diaphorase resazurin reduction – biochemical, uHTS, resorufin fluorescence, counter-screen for diaphorase-coupled primary assays, primary screen; Diaphorase/resazurin coupled assay, 16 min; hits give high values; 1 = vehicle wells, 0 = NADH-free wells; activation factor at 20 µM; 190,000 compounds, 0.005% hits;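 active = diaphorase activity raised at least twofold by the compound at 20 µM; inactive = activation factor below 2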
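Test system: Clostridium kluyveri diaphorase, purified enzyme. Buffer or medium: 50 mM HEPES pH 7.4 buffer plus MgCl2 and Tween 20. Also added: 0.114 mM NADH and 0.1 mM resazurin, final amounts. Dosing: compound 20 µM once, DMSO 1%. Schedule: 16 min enzyme reaction, ambient temperature. Detection: fluorescence of resorufin, 544 nm excitation, 590 nm emission.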
KCC2 mod – KCC2 cotransporter modulators, thallium flux, primary screen, cell-based, HEK293 KCC2, FluoZin-2 fluorescence, MLSMR; 190,000 compounds, 2.2% hits; KCC2 cells, thallium flux FluoZin-2 fluorescence; B-score of Tl+ flux slope (higher = more flux/activation; lower = inhibition) at 10 µM; Solute carrier family 12 member 5 (Homo sapiens), Q9H2X9;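 active = thallium flux slope and its plate-corrected score both differing from the plate sample mean at a set confidence after two filtering rounds, in either direction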;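 also: slope of fluorescence scaled to starting intensity during 10 to 20 s after thallium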
Lmaj promast – Leishmania major promastigote growth inhibition, primary screen. Leishmania major promastigotes, resazurin fluorescence viability. inhibition, % at 10 µM. 200,000 compounds, 9% hits; in the data active = inhibition above about 50%;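 also: promastigotes grown with compound for 44 hours at 28 °C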
ROMK mod – ROMK potassium channel modulators, primary screen, cell-based, thallium flux, MLSMR library; ATP-sensitive inward rectifier potassium channel 1 (Homo sapiens), P48048; Tet-inducible ROMK, thallium flux fluorescence; actives lie on both sides; B-score at 10 µM; 130,000 compounds, 2% hits; AID 1918, 2009;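 active = signal ratio slope over the read window, or its plate-corrected B-score, at least 3 SD from the plate mean, either direction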;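 also: B-score of the F/F0 ratio slope over 7 to 12 s after thallium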
Target sequence (P48048 whole entry, looked up): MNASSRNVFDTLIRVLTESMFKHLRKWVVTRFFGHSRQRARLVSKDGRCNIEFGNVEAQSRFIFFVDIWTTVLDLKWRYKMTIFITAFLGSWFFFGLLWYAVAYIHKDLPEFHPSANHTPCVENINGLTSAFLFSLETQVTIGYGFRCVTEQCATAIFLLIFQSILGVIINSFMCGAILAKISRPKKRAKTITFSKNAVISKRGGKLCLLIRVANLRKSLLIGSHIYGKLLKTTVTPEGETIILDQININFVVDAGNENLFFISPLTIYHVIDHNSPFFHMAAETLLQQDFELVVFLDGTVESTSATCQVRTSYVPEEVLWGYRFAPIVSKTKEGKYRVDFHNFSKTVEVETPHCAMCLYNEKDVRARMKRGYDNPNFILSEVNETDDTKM
Diaphorase inh – diaphorase inhibitors and chemical oxidizers, primary screen, counter-screen for diaphorase-coupled primary assays, biochemical, uHTS, resorufin fluorescence. 190,000 compounds, 0.69% hits. diaphorase resazurin-to-resorufin fluorescence, NADH, 16 min; bacterial (C. kluyveri) enzyme, not human. AID 1217, 2008. inhibition, % at 20 µM;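 active = primary screen inhibition at 20 µM above a set limit, cut at about 50% in these data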;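 also: plate controls were DMSO with full reaction for no effect and wells lacking NADH for full effect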
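Assay system: diaphorase enzyme from Clostridium kluyveri. Quantity: enzyme working solution with 0.14 U/mL diaphorase. Schedule: reaction incubation of 16 min at room temperature. Technique: resorufin fluorescence, excitation 544 nm, emission 590 nm. Controls: No-NADH positive control and DMSO neutral control.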
WT yeast gro inh – growth inhibition of WT strain, primary screen, mitochondrial fusion inhibitor project, WT and mutant strains, chemical genetic; mitochondrial fusion phenotypic screen; inhibition, % at 10 µM; 190,000 compounds, 2.1% hits; AID 1362, 2008; in the data active = inhibition above about 58%; tested in S. cerevisiae
* = called active by the depositor; x = no result shown. Rows were chosen to be rich in hits. Some 12% of all compounds tested hit in one or more screens of this group.

SMILES | Diaphorase act | KCC2 mod | Lmaj promast | ROMK mod | Diaphorase inh | WT yeast gro inh
COc1ccc(OC)c(-c2cc(C(=O)NCc3ccc(Cl)cc3)no2)c1 | 1 | -0.32 | -3 | 2.7 | -1 | 16
O=S(=O)(NC1c2cccc3cccc(c23)C1N1CCNCC1)c1ccccc1 (stereo not given) | 0.6 | x | 23 | x | 36 | 15
O=C(NC1CCCCC1)c1sc(N2CCOCC2)nc1-c1ccccc1 | 1 | -0.12 | 88* | x | -1 | -12
COc1ccc(C2CCN(Cc3cccnc3)CC2O)cc1 (stereo not given) | 0.9 | -0.037 | 88* | -0.17 | 13 | -9
Cc1[nH]n(-c2ccccc2)c(=O)c1N=Nc1nccs1 | 0.8 | 25* | 96* | 13* | 17 | 22
COc1ccc(-c2csc3nc(C)nc(N4CCN(C(C)=O)CC4)c23)cc1OC | 0.9 | -0.39 | 7 | 0.66 | 13 | 2
C=C(C)C1CC=C(CN2CCC(O)CC2)CC1 (stereo not given) | 1 | 0.18 | 93* | 0.02 | 3 | -15
COc1ccc(Br)cc1C(=O)Nc1ccc(Cc2ccncc2)cc1 | 1 | x | 81* | x | 1 | -6
O=C(NNC(=O)c1ccccc1Br)c1ccccc1Cl | 1 | 0.45 | -3 | 0.25 | 4 | -16
Cc1cc(C)c2[nH]c(=O)c(CN(CC3CCCO3)C(=O)C3CCCO3)cc2c1 (stereo not given) | 1 | -0.014 | -7 | x | 1 | 6
CC(C)(C)C(=O)NC(=S)Nc1ccc(C(F)(F)F)cc1 | x | 1.7 | x | -0.26 | x | x
COc1ccc2nc(C)cc(Nc3ccc(N4CCOCC4)cc3)c2c1 | 1 | -1.2 | 51* | x | -3 | 17
COc1ccc(C(=O)CSc2nc(N)nc(SC)c2C#N)cc1 | 1.1 | 0.026 | -1 | 0.8 | -6 | 3
O=C(Nc1ccc(Cc2ccncc2)cc1)C1CCC(N2C(=O)C3C4C=CC(C4)C3C2=O)CC1 (stereo not given) | 1 | 0.0057 | 62* | -0.38 | -3 | -23
Oc1ccc(/C=N/n2c(-c3ccco3)csc2=Nc2cccnc2)c(O)c1 | 0.9 | -0.36 | 99* | -0.6 | 12 | 16
CCC(CC)C(=O)NC12CC3CC(CC(C3)C1)C2 | 1 | 1.1 | -3 | -0.35 | -1 | 5
Nc1ccc(S(=O)(=O)NC2=NCCCCC2)cc1N | 0.9 | -0.18 | -2 | -0.42 | 14 | 1
CCc1cccc(CC)c1NC(=O)/C(C#N)=C/c1ccccc1C(F)(F)F | 0.9 | -0.72 | 97* | x | 11 | 68*
Cc1cc(N2CCN(C)CC2)nc2ccc(NC(=S)NCCCN3CCc4ccccc4C3)cc12 | 1 | 0.17 | 100* | 0.21 | -1 | 10
Nn1cc(-c2ccccc2)nc1SCC(=O)N1CCN(S(=O)(=O)c2ccc3ccccc3c2)CC1 | 0.7 | -0.65 | -4 | -0.21 | 26 | -4
CC(Oc1ccc(Br)cc1)c1nc2c3ccccc3nc(=S)n2[nH]1 (stereo not given) | 0.1 | 26* | 0 | 2.9* | 85* | 63
Cc1cc(N/N=C/c2ccc(O)cc2O)nc(-c2ccccc2O)n1 | 0.6 | 0.82 | 12 | 0.67 | 36 | 11
COc1ccc(Br)cc1C1CC(=O)N2CN(Cc3ccccc3)CSC2=C1C#N (stereo not given) | 0.4 | -0.37 | 2 | x | 57* | 18
CC(=O)c1sc2nc(CSc3nnnn3-c3ccccc3)[nH]c(=O)c2c1C | 0.6 | 0.01 | 4 | -0.081 | 35 | -18
CCCCOP(=O)(c1ccc(N(C)C)cc1)C(Nc1ccccc1)c1ccccc1 (stereo not given) | 0.8 | -0.6 | 41 | 0.13 | 23 | 81*
SMILES | Diaphorase act | KCC2 mod | Lmaj promast | ROMK mod | Diaphorase inh | WT yeast gro inh
CCO[C@H]1OC(C(=O)NC2CC2)=C[C@@H](c2coc3ccccc3c2=O)[C@@H]1CCCO | 0.8 | 1.8 | -8 | x | 20 | -33
CC(C)Oc1ccc(C(=O)Nc2ccc(N3CCCCC3)cc2)cc1 | 0.8 | -1.8 | 51* | 0.02 | 16 | -6
COc1cccc(OC)c1C(=O)NC(C)C12CC3CC(CC(C3)C1)C2 (stereo not given) | 0.9 | x | 35 | 0.0018 | 6 | 62*
CCc1c(C)c(C#N)c2nc3ccccc3n2c1NCc1ccco1 | 0.9 | -3.8* | 44 | -1.1 | 6 | -2
COc1cccc(C(=O)N2c3ccccc3Sc3ccccc32)c1 | 0.9 | 0.12 | 14 | x | 11 | 26
O=C(N[C@H](C(=O)O)c1ccccc1)C1CCC(Cn2nnc3ccccc3c2=O)CC1 (stereo not given in full) | x | -0.54 | x | x | x | x
COc1ccc(C2NC(=O)NC(c3ccccc3)=C2c2nc3ccccc3s2)cc1 (stereo not given) | 0.8 | -0.093 | 37 | 0.47 | 22 | 27
COc1cccc(CN2CCCC(C(=O)c3ccc4c(c3)OCO4)C2)c1O (stereo not given) | 0.9 | -0.4 | 82* | 1.3 | 10 | 14
C/C(=N\NC(=O)c1nonc1N)c1cccs1 | 0.9 | 0.074 | -1 | x | 7 | 20
COc1ccc(NS(=O)(=O)c2cccc(NC(=O)NC3CCCCC3)c2)cc1 | 0.8 | 0.28 | 99* | -0.87 | 15 | 2
CCC(C)(C)NC(=O)C(c1ccc(OC)cc1)N(Cc1ccco1)C(=O)CCC(=O)Nc1cc(C)on1 (stereo not given) | 1 | -0.45 | 96* | x | 2 | 0
Cc1[nH]c2ccc(F)cc2c1CCN(Cc1ccco1)C(=S)NC(C)(C)C | 0.8 | -0.86 | 36 | -1.4 | 17 | 67*
CCC(C)c1ccccc1NC(=O)COC(=O)c1ccc2[nH]c3c(c2c1)CCCC3 (stereo not given) | 0.8 | 0.13 | 35 | 0.5 | 22 | 62*
CN1CCN(Cc2cc(=O)oc3cc4c(cc23)CCC4)CC1 | 0.8 | x | 65* | -0.65 | 20 | -12
CCNc1c2c(nc3ccccc13)CC(C)(C)CC2=O | 0.7 | -0.3 | 58* | -0.36 | 28 | -4
CC1CN(c2nc3ccccc3cc2-c2ccccc2)CC(C)O1 (stereo not given) | 0.9 | -0.71 | 38 | x | 14 | 78*
O=C(Nc1ccc2oc(-c3ccccc3F)nc2c1)c1ncn[nH]1 | 0.9 | -1.1 | 100* | -0.17 | 7 | -29
COC(=O)CN(c1nc(C)cc(OC)n1)S(=O)(=O)c1ccc(C)cc1 | 0.9 | -0.13 | 1 | x | 8 | -4
c1ccc2c(Cn3ccnc3)c[nH]c2c1 | 0.9 | -1.1 | 35 | x | 12 | 4
Oc1ccc(CNc2ccccc2)c2cccnc12 | 0.1 | -0.36 | 66* | 0 | 86* | 35

High-throughput results: PubChem, several laboratories
